# An excerpt weighted towards active compounds, which were near 2.5% of everything screened.
# TRPC4 inh – blocks the mouse TRPC4 cation channel | HEK293 TRPC4beta/mu-opioid, DAMGO-evoked Fluo4 calcium flux; stronger effect = lower value | B-score at 10 µM | 0.39% of 300,000 active | AID 2247;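 active = B-score over 3 SD under the library average, no early fluorescence shift, positive overall ratio signal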
# Target sequence (Q9QUQ5 whole entry, looked up): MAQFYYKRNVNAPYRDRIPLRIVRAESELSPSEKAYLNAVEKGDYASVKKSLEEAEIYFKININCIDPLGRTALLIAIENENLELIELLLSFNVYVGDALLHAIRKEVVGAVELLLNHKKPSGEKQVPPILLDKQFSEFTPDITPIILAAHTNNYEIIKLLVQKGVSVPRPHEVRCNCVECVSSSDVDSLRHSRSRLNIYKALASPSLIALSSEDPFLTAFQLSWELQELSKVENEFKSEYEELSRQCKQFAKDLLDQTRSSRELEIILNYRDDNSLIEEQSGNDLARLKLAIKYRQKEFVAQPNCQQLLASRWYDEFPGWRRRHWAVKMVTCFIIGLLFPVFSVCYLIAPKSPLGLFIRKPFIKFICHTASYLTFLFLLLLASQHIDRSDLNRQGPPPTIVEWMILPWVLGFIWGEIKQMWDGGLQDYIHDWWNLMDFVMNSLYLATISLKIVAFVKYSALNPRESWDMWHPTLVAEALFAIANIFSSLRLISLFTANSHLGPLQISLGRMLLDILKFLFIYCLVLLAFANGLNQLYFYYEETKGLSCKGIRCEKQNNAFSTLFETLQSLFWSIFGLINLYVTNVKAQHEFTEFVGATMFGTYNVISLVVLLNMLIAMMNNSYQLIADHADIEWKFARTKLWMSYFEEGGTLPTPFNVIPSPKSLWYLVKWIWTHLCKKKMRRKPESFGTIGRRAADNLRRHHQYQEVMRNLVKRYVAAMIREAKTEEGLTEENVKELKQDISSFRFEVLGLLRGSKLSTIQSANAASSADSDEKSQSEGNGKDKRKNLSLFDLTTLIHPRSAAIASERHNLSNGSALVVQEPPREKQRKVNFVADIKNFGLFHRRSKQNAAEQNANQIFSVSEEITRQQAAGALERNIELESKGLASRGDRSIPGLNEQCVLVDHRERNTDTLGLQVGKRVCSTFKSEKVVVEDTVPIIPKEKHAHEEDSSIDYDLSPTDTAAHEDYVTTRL
#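 Assay system – HEK293 line stably carrying TRPC4beta and mu-opioid receptor · Doses – single dose · Detection – Fluo4 calcium-dye fluorescence, kinetic read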
# TRPC4 act – opens the mouse TRPC4 cation channel. Q9QUQ5. HEK293 TRPC4beta/mu-opioid, Fluo4 calcium fluorescence; stronger effect = higher value. B-score at 10 µM. 0.49% of 310,000 active. AID 2237;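 active = B-score above 5 SD of library B-scores, and initial fluorescence ratio not above library mean plus 5 SD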;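 also: positive B-score marks a calcium rise read as TRPC4 activation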
#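 Technique: kinetic Fluo4 calcium fluorescence; Test system: TRPC4beta and mu-opioid receptor HEK293 stable cells; Measure: B-scored integrated calcium fluorescence ratio; Benchmarks: low control buffer alone, high control maximal DAMGO; Schedule: 45 min room-temperature Fluo4 loading, 110 s read.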
# Platelet DG rel – modulates dense granule release in human platelets | human platelet-rich plasma, SFLLRN dense granule ATP release, luminescence | inhibition, %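 (compounds screened at 7.5 µM in platelet-rich plasma)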 | 0.22% of 300,000 active | AID 1663;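 active = mean replicate score, as percent of positive control, at or above 50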
# TRPC6 inhibitor – mouse TRPC6 channel inhibition; Q61143; HEK293-TRPC6, membrane potential dye, ACh-evoked depolarization; stronger effect = lower value; B-score at 10 µM; 1.1% of 310,000 active; AID 2553;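 active = B-score under library mean minus 3 SD, initial fluorescence not abnormally high, positive integrated signal ratio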;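 also: B-score derived from integrated fluorescence ratio over the kinetic read; more negative B-score means stronger inhibition of depolarization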
# TRPC6 activator – activates the mouse TRPC6 cation channel; B-score at 10 µM; Q61143; 0.13% of 310,000 active; HEK293-TRPC6 membrane potential dye fluorescence; stronger effect = higher value; AID 2550;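 active = B-score of the integrated fluorescence ratio above library mean plus 3 SD, and starting fluorescence ratio within library mean plus 5 SD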;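 also: higher score means more depolarization so channel activation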
# TRPC4 PAM – allosterically enhances the mouse TRPC4 cation channel | 0.42% of 310,000 active | B-score at 10 µM | HEK293 TRPC4beta/mu-opioid, DAMGO EC20, Fluo-4 Ca2+ flux; stronger effect = higher value | Q9QUQ5;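 active = B-score of calcium response area above 5 SD of library B-scores, with initial fluorescence ratio within 5 SD of library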;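 also: B-score of integrated fluorescence ratio over time as area under calcium response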
# TRPC4 sel inh 2 – second selectivity test of TRPC6 inhibitors: effect on mouse TRPC4. inhibition, % at 10 µM. HEK293 TRPC4/MOR, membrane potential dye fluorescence; channel activated by saturating DAMGO dose. shares compounds with TRPC6 inhibitor. 42% of 920 active;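 active = compounds whose fluorescence signal differed from control wells by over 3 SD, either direction, in both duplicate plates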
# TRPC4 spec – selectivity of TRPC6 inhibitors: effect on mouse TRPC4 | HEK293 TRPC4/mu-opioid, membrane potential fluorescence | shares compounds with TRPC6 inhibitor | 61% of 920 active | AID 2777 | activity change, negative = inhibition, % at 10 µM;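 active = rise or fall in signal beyond 3 SD of buffer-only wells in both replicate plates, either sign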;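 also: integrated kinetic ratio of fluorescence range over baseline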
# HEK293 MPD ctr 2-1 – parental HEK293 nonspecific activity of TRPC6 inhibitors, second screen; shares compounds with TRPC6 inhibitor; signal change vs control, % at 10 µM; 31% of 920 active; parental HEK293 membrane potential dye fluorescence; maximal acetylcholine challenge after compound addition;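 active = membrane potential signal moving either way by over 3 SD of the maximum-effect control, in both duplicate plates, meaning non-specific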
# HEK293 MPD ctr-1 – checks TRPC6 inhibitor effects in parental HEK293 cells; membrane potential signal change, % at 10 µM; AID 2780; shares compounds with TRPC6 inhibitor; parental HEK293 membrane potential dye fluorescence; 60% of 920 active;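 active = membrane potential signal shifting up or down by more than 3 SD of buffer-only wells, on both duplicate plates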
# HEK293 MPD ctr-2 – counter-screen for TRPC6 modulators: effect in parental HEK293 cells; shares compounds with TRPC6 inhibitor; membrane potential dye fluorescence; membrane potential signal change, % at 10 µM; 51% of 2,400 active; AID 488924;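 active = membrane potential signal moves up or down beyond 5 SD from buffer-only wells, on both duplicate plates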
# HEK293 MPD ctr 2-2 – second check of TRPC6 modulator effects in parental HEK293 cells; shares compounds with TRPC6 inhibitor; 14% of 2,400 active; inhibition, % at 10 µM; membrane potential dye fluorescence; after compound, maximal acetylcholine stimulation;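 active = membrane potential signal drops by more than 5 SD from the mean control signal, in both duplicate plates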;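 also: plate controls were acetylcholine ECmax control wells for no effect and buffer only wells for full effect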
# TRPC4/MOR mod – mouse TRPC4 off-target activity of TRPC6 modulators. AID 488927. percent change from control (negative = decrease, positive = increase), % at 10 µM. shares compounds with TRPC6 inhibitor. HEK293 TRPC4/mu-opioid, membrane potential fluorescence. 69% of 2,400 active;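 active = membrane potential signal moved up or down beyond 5 SD of buffer control wells, in both duplicate plates, actives on both sides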;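 also: plate controls were assay buffer wells for no effect and DAMGO maximal-effect wells for full effect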
# TRPC4/MOR inh 2 – second selectivity test of TRPC6 modulators against mouse TRPC4 | shares compounds with TRPC6 inhibitor | HEK293 TRPC4/mu-opioid, membrane potential dye fluorescence; stimulated with maximal-effect DAMGO | inhibition, % at 10 µM | 55% of 2,400 active | AID 488928;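 active = drop in membrane potential signal beyond 5 SD of the control wells in both duplicate plates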;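 also: TRPC4 counter screen for TRPC6 hits run under conditions tuned for TRPC6 not TRPC4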
# TRPC6 block conf – confirmation of mouse TRPC6 inhibitors; shares compounds with TRPC6 inhibitor; HEK293-TRPC6, membrane potential dye, ACh-evoked depolarization; inhibition, % at 10 µM; 43% of 3,300 active;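 active = fluorescence ratio falls more than 5 SD below the full-stimulation control mean, in both duplicate runs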;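 also: integrated fluorescence ratio of peak minus minimum over baseline after agonist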
# TRPC6 act confirm – mouse TRPC6 activator confirmation; shares compounds with TRPC6 inhibitor; 11% of 2,800 active; activation, % at 10 µM; HEK293-TRPC6 membrane potential dye fluorescence, FDSS;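 active = ratio signal rise beyond 5 SD above unstimulated control wells' mean, seen in both duplicate runs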;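 also: plate controls were buffer EC0 wells for no effect and acetylcholine ECmax response for full effect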
# * hit, by the source's call; i = inactive; x = no result given.
SMILES,TRPC4 inh,TRPC4 act,Platelet DG rel,TRPC6 inhibitor,TRPC6 activator,TRPC4 PAM,HEK293 MPD ctr-2,HEK293 MPD ctr 2-2,TRPC4/MOR mod,TRPC4/MOR inh 2,TRPC6 block conf,TRPC6 act confirm,others
O=C1NC(=O)N(c2ccc(F)cc2)C(=O)/C1=C/c1ccsc1,i,i,-0.5,-5.49*,i,i,i,i,i,i,i,x,
COc1cc2c(cc1OC)-c1c(OC)c(OC)cc3c1[C@H](C2)[N+](C)(C)CC3,i,i,-2.1,-8.59*,i,i,-404.5%*,63.0%*,-69.0%*,63.5%*,59.5%*,i,
O=[N+]([O-])c1ccc(N2CCCCC2)c2ncccc12,i,i,-1.3,i,i,i,x,x,x,x,x,x,
C[N+]1(C)C2CCC1CC(OC(=O)C(CO)c1ccccc1)C2 (configuration not stated),i,i,6.5,-8.46*,i,i,x,x,x,x,101.7%*,i,TRPC4 sel inh 2=i;TRPC4 spec=i;HEK293 MPD ctr 2-1=-31.5%*;HEK293 MPD ctr-1=i
C#CC[N+]1(C)[C@@H]2CC(OC(=O)C(CO)c3ccccc3)C[C@H]1C(O)C2 (some centres not stated),i,i,-9.6,-9.94*,i,i,x,x,x,x,87.4%*,i,TRPC4 sel inh 2=i;TRPC4 spec=i;HEK293 MPD ctr 2-1=1.5%*;HEK293 MPD ctr-1=i
COc1cc(CC2(CCc3ccncc3)C(=O)NC(=O)NC2=O)cc(OC)c1OC,i,i,-2.1,i,i,i,x,x,x,x,x,x,
O=c1[nH]c(=O)n(Cc2ccc(F)cc2)c(O)c1/C=N/Nc1ccccc1,i,i,0.7,i,i,i,x,x,x,x,x,x,
NCCNc1ccc([N+](=O)[O-])c2cccnc12,i,70*,-2.2,-5.25*,i,10*,-231.5%*,i,-31.0%*,50.5%*,43.0%*,i,
C[N+]12CCC(CC1)C(C(O)(c1cccc(Cl)c1)c1cccc(Cl)c1)C2 (configuration not stated),i,i,-29.0,i,i,i,x,x,x,x,x,x,
CCC(CO)(C(=O)OC1C[N+]2(C)CCC1CC2)c1ccccc1 (configuration not stated),i,i,0.0,-11.5*,i,i,x,x,x,x,97.2%*,i,TRPC4 sel inh 2=i;TRPC4 spec=i;HEK293 MPD ctr 2-1=-30.5%*;HEK293 MPD ctr-1=i
CN1CC(C(=O)c2ccc(Cl)cc2)C(c2ccc(N(C)C)cc2)C1 (configuration not stated),i,i,3.0,-6.46*,i,i,i,i,i,50.0%*,50.5%*,i,
CC(C)c1ccccc1NC1=NCCCS1,i,i,2.4,i,i,i,x,x,x,x,x,x,
CCN(CC)CCCOC(=O)C(OC(C)C)(c1ccccc1)c1ccccc1,i,i,5.6,-9.05*,i,i,x,x,x,x,57.0%*,x,TRPC4 sel inh 2=65.5%*;TRPC4 spec=39.5%*;HEK293 MPD ctr 2-1=i;HEK293 MPD ctr-1=21.9%*
CC(C)(C)n1cc(C(=O)c2ccc3ccccc3c2O)cn1,i,i,-0.7,i,i,i,x,x,x,x,x,x,
C[N+]12CCC(CC1)C(OC(=O)C(O)(c1ccccc1)c1ccccc1)C2 (configuration not stated),i,i,4.5,-8.82*,i,i,x,x,x,x,80.9%*,i,TRPC4 sel inh 2=i;TRPC4 spec=i;HEK293 MPD ctr 2-1=8.0%*;HEK293 MPD ctr-1=i
Oc1ccccc1CN(CCc1ccccc1)Cc1ccccc1,i,i,-3.0,i,i,i,x,x,x,x,x,x,
O=C(c1cccc(C(F)(F)F)c1)N1C[C@H]2C[C@@H](C1)c1cccc(=O)n1C2,i,i,0.9,i,i,i,x,x,x,x,x,x,
COc1cc2c3c(c1OC)-c1cc(O)ccc1CC3NCC2 (configuration not stated),i,i,8.0,i,i,i,x,x,x,x,x,x,
CCCCn1c(O)c(C(CC)=NCCN2CCCCC2)c(=O)[nH]c1=O,i,i,-5.2,i,i,i,x,x,x,x,x,x,
O=C1NC(=O)N(c2ccc(Br)cc2)C(=O)/C1=C/c1ccsc1,i,i,-0.7,i,i,i,x,x,x,x,x,x,
CCOC(=O)C(O)(c1ccc(NC(=O)NC)cc1)C(F)(F)F (configuration not stated),i,i,-10.5,i,i,i,x,x,x,x,x,x,
O=[N+]([O-])c1ccc(N2CCCNCC2)c2ncccc12,i,138*,6.0,-11.3*,i,i,-444.5%*,110.5%*,-51.5%*,79.0%*,96.5%*,i,
COc1cc2c(cc1OC)-c1c(OC)c(OC)c(OC)c3ccnc(c13)C2=O,i,i,9.0,-7.04*,i,i,-141.5%*,i,-29.0%*,73.5%*,56.5%*,i,
CC(=O)Nc1ccc(C2CN(C)CC2C(=O)c2ccc(Cl)cc2)cc1 (configuration not stated),i,i,9.6,i,i,i,x,x,x,x,x,x,
